Activity calls are given as the source filed them. No cut-off for these calls is given here.
Tests used:
[1] = target: GABA-A receptor; anion channel; test: Inhibition of [3H]flunitrazepam binding to GABA-A benzodiazepine receptor of rat cerebral cortex; assay type: tissue-based
[2] = tested on: Rattus norvegicus; test: Minimum effective dose (ip) tested for its anxiolytic activity in rat using the shock-induced suppression of drinking (SSD) test.; assay type: functional; conditions: read-out: MED
Method in brief: (§1)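 Shock-induced suppression of drinking (Vogel-type conflict) in rats, with compounds given intraperitoneally at one or more dose levels, 8 rats per dose. MED is the lowest dose giving a significant increase (p < 0.05, Student's t test) in the mean number of shocks taken versus vehicle control.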

[3] = tested on: Rattus norvegicus; test: Minimum effective dose (po) tested for its anxiolytic activity in rat using the shock-induced suppression of drinking (SSD) test.; assay type: functional; conditions: read-out: MED
Method in brief: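 Rats (n = 8 per dose) were dosed orally at one or more levels and then run in the shock-induced suppression of drinking conflict test. MED is the dose producing a significant rise (p < 0.05, Student's t test) in mean shocks accepted relative to vehicle-treated controls.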

[4] = tested on: Rattus norvegicus; test: Minimum effective dose (ip) tested for its anxiolytic activity in rat using the shock-induced suppression of drinking (SSD) test; NS is No Significant activity at 25 mg/Kg; assay type: functional, organism-based; method in brief: as §1
[5] = tested on: GABA-A receptor; anion channel; test: Inhibition of [3H]flunitrazepam binding to GABA-A benzodiazepine receptor of rat cerebral cortex at 500 nM; assay type: tissue-based
Method in brief: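 Rat cerebral cortex membranes were incubated with [3H]flunitrazepam in the presence of the test agent at a single concentration (nM), run in triplicate with under 7% variation between values. Binding is reported as % inhibition of [3H]flunitrazepam binding.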

Compound | IC50 [1] | minimal effective dose [3] | further results
CCCCCn1ncc2c(N)c(C(=O)NC(C)C)cnc21 | 414 nM | – | minimal effective dose [2]: 25 mg/kg
CC#CCCn1ncc2c(N)c(C(=O)NCC3CC3)cnc21 | 271 nM | 3.1 mg/kg | –
CCCCCn1ncc2c(N)c(C(=O)NC3CC3)cnc21 | 312 nM | 12.5 mg/kg | –
CCCn1ncc2c(N)c(C(=O)OCC)c(C)nc21 | 410 nM | – | minimal effective dose [2]: 80 mg/kg
CCOC(=O)c1c(C)nc2c(cnn2CCCC(C)(C)C)c1N | 404 nM | – | NS [4]: inactive
C=CCOC(=O)c1c(C)nc2c(cnn2CCC#CC)c1N | 79 nM | 25 mg/kg | –
CCCCCn1ncc2c(N)c(C(=O)OCC3CC3)c(C)nc21 | 131 nM | 12.5 mg/kg | –
CCCCCn1ncc2c(N)c(C(=O)OCCC)c(C)nc21 | 50 nM | – | minimal effective dose [2]: 25 mg/kg
CCCCn1ncc2c(N)c(C(=O)OCC)c(C)nc21 | 50 nM | 40 mg/kg | –
CCCCCn1ncc2c(N)c(C(=O)OCCCC)c(C)nc21 | 113 nM | – | minimal effective dose [2]: 50 mg/kg
C#CCNC(=O)c1cnc2c(cnn2CCCCC)c1N | 60 nM | 6.3 mg/kg | –
CCCCCn1ncc2c(N)c(C(=O)N3CCCC3)cnc21 | – | – | IC50 [5]: Not Active; minimal effective dose [2]: 50 mg/kg
CCCCCn1ncc2c(N)c(C(=O)N(CC)CC)cnc21 | – | 25 mg/kg | IC50 [5]: Not Active
CCOC(=O)c1c(C)nc2c(cnn2CC(C)CC)c1N (stereo unspecified) | 391 nM | – | minimal effective dose [2]: 25 mg/kg
CCCCCn1ncc2c(N)c(C(=O)NCCCC)cnc21 | 80 nM | 50 mg/kg | –
C=CCOC(=O)c1c(C)nc2c(cnn2CCCC)c1N | 21 nM | 25 mg/kg | –
C=CCOC(=O)c1c(C)nc2c(cnn2CC=C)c1N | 112 nM | 25 mg/kg | –
C#CCCCn1ncc2c(N)c(C(=O)OCC=C)c(C)nc21 | 5.5 nM | 12.5 mg/kg | –
CCCCCn1ncc2c(N)c(C(=O)N3CCC3)cnc21 | 137 nM | 50 mg/kg | –
C#CCCCn1ncc2c(N)c(C(=O)OCC)c(C)nc21 | 31 nM | 25 mg/kg | –
C=CCCCn1ncc2c(N)c(C(=O)OCC=C)c(C)nc21 | 9.7 nM | 25 mg/kg | –
C=CCNC(=O)c1cnc2c(cnn2CCCCC)c1O | – | 50 mg/kg | IC50 [5]: Not Active
C#CCCCn1ncc2c(N)c(C(=O)OCC3CC3)c(C)nc21 | 22 nM | 12.5 mg/kg | –

Compound | IC50 [1] | minimal effective dose [3] | further results
C=CCNC(=O)c1c[n+]([O-])c2c(cnn2CCCCC)c1N | 53 nM | 12.5 mg/kg | –
CCCCCn1ncc2c(N)c(C(=O)NCc3ccccc3)cnc21 | 36 nM | 25 mg/kg | –
CCCCCn1ncc2c(N)c(C(=O)OCC)c(C)nc21 | 58 nM | 50 mg/kg | –
CCCCCCn1ncc2c(N)c(C(=O)OCC)c(C)nc21 | 320 nM | – | minimal effective dose [2]: 50 mg/kg
CCCCCn1ncc2c(N)c(C(=O)OCc3ccccc3)c(C)nc21 | 100 nM | – | MED [4]: inactive
CCOC(=O)c1c(C)nc2c(cnn2CCC(C)C)c1N | 39 nM | 100 mg/kg | –
C=C(C)COC(=O)c1c(C)nc2c(cnn2CCCCC)c1N | 69 nM | – | MED [4]: inactive
CCCCCn1ncc2c(N)c(C(=O)NCC)cnc21 | 109 nM | 12.5 mg/kg | –
C#CCN(CC#C)C(=O)c1cnc2c(cnn2CCCCC)c1N | – | 12.5 mg/kg | IC50 [5]: Not Active
CC#CCCn1ncc2c(N)c(C(=O)OCC3CC3)c(C)nc21 | 315 nM | 12.5 mg/kg | –
C=CCCn1ncc2c(N)c(C(=O)OCC=C)c(C)nc21 | 54 nM | 25 mg/kg | –
CCCCCn1ncc2c(N)c(C(=O)NOCC)cnc21 | 531 nM | 12.5 mg/kg | –
C#CCN(C)C(=O)c1cnc2c(cnn2CCCCC)c1N | – | 6.3 mg/kg | IC50 [5]: Not Active
CC#CCCn1ncc2c(N)c(C(=O)N(C)CCC)cnc21 | – | 12.5 mg/kg | IC50 [5]: Not Active
C=CCN(C)C(=O)c1cnc2c(cnn2CCC#CC)c1N | – | 12.5 mg/kg | IC50 [5]: Not Active
C=CCOC(=O)c1c(C)nc2c(cnn2CCCCC)c1N | 21 nM | 25 mg/kg | –
C#CCCn1ncc2c(N)c(C(=O)OCC=C)c(C)nc21 | 160 nM | 50 mg/kg | –
CC#CCNC(=O)c1cnc2c(cnn2CCCCC)c1N | 84 nM | 6.3 mg/kg | –
C#CCCCCn1ncc2c(N)c(C(=O)OCC=C)c(C)nc21 | 8.6 nM | 25 mg/kg | –
CCCCCn1ncc2c(N)c(C(=O)N(C)CCC)cnc21 | – | 6.3 mg/kg | IC50 [5]: Not Active
CCCCCn1ncc2c(N)c(C(=O)NC)cnc21 | 354 nM | 12.5 mg/kg | –
CCCCCn1ncc2c(N)c(C(=O)OCCC3CC3)c(C)nc21 | 51 nM | – | minimal effective dose [2]: 50 mg/kg
C=CCOC(=O)c1c(C)nc2c(cnn2CCC(C)C)c1N | 13 nM | 50 mg/kg | –

Compound | IC50 [1] | minimal effective dose [3] | further results
CC#CCCn1ncc2c(N)c(C(=O)NCCC)cnc21 | 500 nM | 6.3 mg/kg | –
CCCCCn1ncc2c(N)c(C(=O)OCC)cnc21 | – | – | MED [4]: inactive
C=CCNC(=O)c1cnc2c(cnn2CCCCC)c1N | 28 nM | 12.5 mg/kg | –
C=CCN(C)C(=O)c1cnc2c(cnn2CCCCC)c1N | – | 12.5 mg/kg | IC50 [5]: Not Active
CCCCCn1ncc2c(N)c(C(=O)N(C)C)cnc21 | – | 12.5 mg/kg | IC50 [5]: Not Active
CCCCCn1ncc2c(N)c(C(=O)NCC3CC3)cnc21 | 35 nM | 6.3 mg/kg | –
CCCCCn1ncc2c(N)c(C(=O)NCCC)cnc21 | 89 nM | 25 mg/kg | –
CCOC(=O)c1c(C)nc2c(cnn2CC)c1NC | – | – | MED [4]: inactive
C=CCOC(=O)c1cnc2c(cnn2CCC(C)C)c1N | 5.7 nM | – | minimal effective dose [2]: 25 mg/kg
CCCCNc1c(C(=O)OCC)c(C)nc2c1cnn2CC [TRACAZOLATE] | – | 40 mg/kg | –
CNC1=Nc2ccc(Cl)cc2C(c2ccccc2)=[N+]([O-])C1 [CHLORDIAZEPOXIDE] | 330 nM | 10 mg/kg | –
CCCCCn1ncc2c(N)c(C(=O)N(CC)CCC)cnc21 | – | 25 mg/kg | IC50 [5]: Not Active
C=CCOC(=O)c1c(C)nc2c(cnn2CCC2CC2)c1N | 16 nM | 25 mg/kg | –
CC#CCCn1ncc2c(N)c(C(=O)OCC)c(C)nc21 | 590 nM | 25 mg/kg | –
C#CCOC(=O)c1c(C)nc2c(cnn2CCCCC)c1N | 89 nM | 25 mg/kg | –
CCCCCn1ncc2c(N)c(C(N)=O)cnc21 | 2450 nM | 12.5 mg/kg | –
C=CCN(CC=C)C(=O)c1cnc2c(cnn2CCCCC)c1N | – | 25 mg/kg | IC50 [5]: Not Active
CCOC(=O)c1c(C)nc2c(cnn2CCC(C)CC)c1N (stereo unspecified) | 79 nM | – | minimal effective dose [2]: 25 mg/kg
CCOC(=O)c1c(C)nc2c(cnn2CC)c1N | 460 nM | – | minimal effective dose [2]: 75 mg/kg
CCOC(=O)c1c(C)nc2c(cnn2Cc2ccccc2)c1N | 156 nM | – | MED [4]: inactive
CCCCCn1ncc2c(N)c(C(=O)Nc3ccccc3)cnc21 | 790 nM | – | minimal effective dose [2]: 50 mg/kg
